# KCC2 mod: modulates chloride dependent transport by human KCC2; 2.2% of 190,000 active; B-score of Tl+ flux slope (higher = more flux/activation; lower = inhibition) at 10 µM; Q9H2X9; KCC2 cells, thallium flux FluoZin-2 fluorescence;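 active = thallium flux slope and its plate-corrected score both differing from the plate sample mean at a set confidence after two filtering rounds, in either direction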;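 note: slope of fluorescence scaled to starting intensity during 10 to 20 s after thallium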
# Target sequence (Q9H2X9 whole entry, looked up): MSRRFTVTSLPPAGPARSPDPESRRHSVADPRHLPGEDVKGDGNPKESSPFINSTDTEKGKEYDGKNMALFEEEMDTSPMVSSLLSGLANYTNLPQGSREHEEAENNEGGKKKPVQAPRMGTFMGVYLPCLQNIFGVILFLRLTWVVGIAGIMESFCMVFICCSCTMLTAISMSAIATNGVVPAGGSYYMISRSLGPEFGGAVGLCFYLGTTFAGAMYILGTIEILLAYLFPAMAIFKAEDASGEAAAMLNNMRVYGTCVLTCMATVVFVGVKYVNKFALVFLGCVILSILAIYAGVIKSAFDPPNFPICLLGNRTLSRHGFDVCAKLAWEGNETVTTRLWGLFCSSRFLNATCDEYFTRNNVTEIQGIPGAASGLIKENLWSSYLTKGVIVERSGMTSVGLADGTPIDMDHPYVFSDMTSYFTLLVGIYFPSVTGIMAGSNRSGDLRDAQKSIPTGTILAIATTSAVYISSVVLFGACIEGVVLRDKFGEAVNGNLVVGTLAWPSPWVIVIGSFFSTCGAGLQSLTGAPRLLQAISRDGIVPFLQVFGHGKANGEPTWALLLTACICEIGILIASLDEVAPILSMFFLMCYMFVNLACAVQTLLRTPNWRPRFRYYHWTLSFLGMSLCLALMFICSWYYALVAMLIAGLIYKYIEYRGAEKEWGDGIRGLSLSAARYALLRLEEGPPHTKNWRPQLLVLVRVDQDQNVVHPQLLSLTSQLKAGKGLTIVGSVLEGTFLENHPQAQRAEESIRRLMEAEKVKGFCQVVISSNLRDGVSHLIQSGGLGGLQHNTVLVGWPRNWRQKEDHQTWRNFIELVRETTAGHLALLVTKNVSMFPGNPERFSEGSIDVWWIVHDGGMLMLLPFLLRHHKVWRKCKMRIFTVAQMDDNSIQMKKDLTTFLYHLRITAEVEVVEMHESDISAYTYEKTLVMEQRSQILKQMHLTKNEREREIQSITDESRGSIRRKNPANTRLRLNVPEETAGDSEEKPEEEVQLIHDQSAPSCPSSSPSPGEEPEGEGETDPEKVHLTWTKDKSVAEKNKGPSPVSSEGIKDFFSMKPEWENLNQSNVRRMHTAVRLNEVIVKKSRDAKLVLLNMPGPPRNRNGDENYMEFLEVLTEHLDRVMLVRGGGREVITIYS
# KCNQ1 inh: inhibitors of human KCNQ1 potassium channel. P51787. B-score at 10 µM. CHO-K1 KCNQ1, FluxOR thallium flux fluorescence; stronger effect = higher value. 1.3% of 310,000 active;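 active = compounds whose thallium flux B-score, printed positive for inhibition, exceeds three library SD while starting fluorescence stays within three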;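 note: channel opened by potassium depolarization with thallium stimulus after 20 min compound exposure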
# hERG rescue: compounds protecting human hERG from proarrhythmic drug block | Q12809 | CHO-hERG, FluxOR thallium flux, dofetilide IC70 present | activation (rescue from dofetilide block), less the hit threshold, % at 10 µM | 0.51% of 310,000 active | AID 1511;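 active = activation above the mean of controls blocked by dofetilide plus 5 SD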;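 note: thallium influx through hERG after potassium depolarization seen as dye fluorescence rise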
# KCNQ1 pot: potentiates or activates the human KCNQ1 potassium channel. CHO-K1 KCNQ1, thallium flux FluxOR fluorescence; stronger effect = higher value. B-score at 10 µM. 0.35% of 310,000 active;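 active = fluorescence ratio B-score, a plate-corrected score, at least three library SD, with initial intensity B-score within 5 SD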
#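 System: Stable KCNQ1 CHO-K1 line | Incubation: 90 min dye loading and 20 min compound exposure, both at room temperature | Measure: Ratio B score | Medium: Assay buffer for compound exposure, DMSO matched across wells | Compound dosing: Single-concentration screen | Probe or stimulus: K+/Tl+ depolarizing stimulus | Measured by: Kinetic FluxOR fluorescence, 10 s baseline plus 110 s post-stimulus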
# KCNK3 block: human KCNK3 channel inhibition, primary screen; CHO-KCNK3 thallium flux, FluxOR fluorescence; stronger effect = lower value; B-score at 10 µM; 0.84% of 340,000 active; AID 602410;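 active = B-score under library mean minus 4 SD, starting fluorescence ratio at most library mean plus 5 SD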;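 note: more negative B-score means stronger inhibition of thallium flux through KCNK3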
# KCNK9 block: inhibitors of human KCNK9 two-pore domain potassium channel | 1.2% of 310,000 active | B-score at 10 µM | AID 488922 | Q9NPC2 | HEK293 KCNK9, FluxOR thallium flux fluorescence; stronger effect = lower value;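 active = ratio B-score over 3 SD below the library mean, with starting fluorescence within 5 SD of its mean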;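 note: negative B-score means less thallium flux so channel inhibition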
# KCNQ1 block val: human KCNQ1 channel inhibition, validation assay; shares compounds with KCNQ1 inh; KCNQ1 cell line, FluxOR thallium flux fluorescence; inhibition, % at 10 µM; 93% of 1,600 active; AID 588353;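 active = primary screen active, with duplicate mean exceeding buffer control mean plus 3 SD of buffer wells, cut at about 28% in these data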
# CHO Tl flux: counter-screen for KCNQ1 inhibitors: effect in parental CHO cells; shares compounds with KCNQ1 inh; parental CHO-K1, FluxOR thallium flux fluorescence ratio; stronger effect = lower value; zero means no signal rise above baseline; fluorescence ratio (Tl flux) at 10 µM; 21% of 1,600 active; AID 588366;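 active = mean of duplicate thallium-flux fluorescence ratios in parental host cells more than 5 SD below the buffer control mean, cut at about 0.38 in these data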;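 note: ratio is peak minus minimum fluorescence divided by baseline fluorescence; actives read low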
# KCNQ1 ephys val: confirmation of human KCNQ1 potassium channel inhibitors by electrophysiology; KCNQ1-CHO cells, automated patch clamp current; shares compounds with KCNQ1 inh; calls only at 10 µM; 20% of 490 active;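 active = KCNQ1 current drop exceeding 3 SD of negative control wells, seen in both duplicate runs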;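 note: steady state current during a 2 s step from -80 to +40 mV; negative values mean current inhibition and positive values mean potentiation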
# KCNQ2 inh: selectivity of KCNQ1 inhibitors: inhibition of rat KCNQ2 channel; inhibition, % at 10 µM; shares compounds with KCNQ1 inh; KCNQ2 cells, FluxOR thallium flux fluorescence; 71% of 1,600 active;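 active = mean percent inhibition of the KCNQ2 thallium signal more than 5 SD above the buffer-only control wells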;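 note: KCNQ2 expressed in CHO cells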
# KCNQ1 KCNE1 spec: KCNQ1 inhibitor that also blocks human KCNQ1/KCNE1 channel | KCNQ1/KCNE1 cells, FluxOR thallium flux fluorescence | shares compounds with KCNQ1 inh | 77% of 1,600 active | inhibition, % at 10 µM | AID 652147;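 active = mean percent inhibition of duplicate wells above the buffer-only control mean plus 3 SD of those controls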
# KCNK9 block conf: human KCNK9 inhibitor confirmation | inhibition, % at 10 µM | shares compounds with KCNK9 block | AID 492992 | HEK293 KCNK9 cells, FluxOR thallium flux fluorescence | 43% of 4,900 active;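 active = thallium signal inhibited by more than 5 SD of the compound-free buffer control wells, on both duplicate plates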
# Kir21 sel: mouse Kir2.1 off-target activity of KCNK9 modulators | shares compounds with KCNK9 block | Kir2.1 cells, FluxOR thallium flux fluorescence | inhibition, % at 10 µM | 4% of 4,900 active | AID 492993;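 active = thallium signal drop more than 5 SD beyond the mean of the no-compound control wells, seen in both duplicate plates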;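 note: signal is fluorescence rise after thallium addition divided by baseline fluorescence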
# HEK293 Tl ctr: non-induced cell nonspecific activity of KCNK9 modulators | shares compounds with KCNK9 block | inhibition, % at 10 µM | AID 492997 | non-induced KCNK9-HEK293, FluxOR thallium flux | 40% of 4,900 active;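 active = thallium signal drop beyond 5 SD of the untreated control mean, on both duplicate plates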
# KCNK3 confirm: confirmation of human KCNK3 two-pore domain potassium channel inhibitors | shares compounds with KCNK3 block | CHO-KCNK3 thallium flux, FluxOR fluorescence; 0% buffer, 100% carvedilol maximal block | ratio percent of control, % at 10 µM | 99% of 2,400 active;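 active = ratio percent of control, averaged over triplicates, above buffer control mean plus 5 SD, cut at about 64% in these data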;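 note: ratio is the fluorescence rise from min to max over baseline after thallium stimulus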
# KCNK3 noninduced: counter-screen for KCNK3 inhibitors: effect in non-induced cells. shares compounds with KCNK3 block. non-induced KCNK3 parental cells, FluxOR thallium flux; stronger effect = lower value. thallium flux ratio (lower = more inhibition) at 10 µM. 40% of 2,400 active. AID 651747;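 active = thallium flux ratio, averaged over three wells, more than 5 SD below the buffer control mean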;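 note: host cells are CHO cells without KCNK3 induction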
# A number is an active result; . = inactive; / = no result given. Hits are enriched below; roughly 4.1% of the tested compounds scored in any of these assays.
SMILES,KCC2 mod,KCNQ1 inh,hERG rescue,KCNQ1 pot,KCNK3 block,KCNK9 block,KCNQ1 block val,CHO Tl flux,KCNQ2 inh,KCNQ1 KCNE1 spec,KCNK9 block conf,Kir21 sel,HEK293 Tl ctr,others
Cc1ccc(O)c(C(=O)c2cc(C(=O)NCc3ccccc3)c(=O)n(Cc3ccccc3)c2)c1,.,.,.,.,.,-10,/,/,/,/,38%,.,46%,
CC(C)(C)c1nc(N2CCN(C(=O)c3ccco3)CC2)c2nnn(Cc3ccccc3Cl)c2n1,/,7,.,.,.,.,116,0.36,101%,136%,/,/,/,
CCN(CC)C(=O)c1ccc(NC(=O)c2cn(-c3ccccc3)nc2-c2ccc(OC)cc2)cc1,/,.,.,.,.,.,/,/,/,/,/,/,/,
COc1cc(CN2CCCC(C(=O)c3sccc3C)C2)cc(Cl)c1O (configuration not stated),.,.,.,.,.,.,/,/,/,/,.,.,.,
Cc1ccc(NC(=O)c2cc(-c3ccccc3)n(CCCN3CCOCC3)c2C)cc1,/,6,.,.,.,.,81,.,62%,125%,/,/,/,
Cn1cc(C=C(C#N)C#N)c2ccccc21,.,.,.,.,.,-8.4,/,/,/,/,.,.,52%,
O=C(c1ccc2c(c1)OCO2)C1CCCN(Cc2c(F)cccc2Cl)C1 (configuration not stated),/,.,.,.,.,.,/,/,/,/,.,.,.,
O=C1CC(=O)N(c2cccc(C(F)(F)F)c2)C(=O)N1,/,.,.,.,.,.,/,/,/,/,/,/,/,
Cc1noc(C)c1CSCC(=O)Nc1ccc(C#N)c(Cl)c1,/,/,/,/,.,/,/,/,/,/,/,/,/,
Cc1nc(Cl)sc1C(=O)Nc1ccc2ccccc2c1,.,.,.,.,.,.,/,/,/,/,/,/,/,
COc1cc(CN=C(C)c2c(O)n(C3CCCCC3)c(=O)[nH]c2=O)cc(OC)c1,.,6,.,.,.,.,.,.,80%,.,/,/,/,
CC(=NCCN1CCCCC1)c1c(O)n(-c2ccccc2)c(=O)[nH]c1=O,.,.,.,.,.,.,/,/,/,/,.,.,.,
CC1=CC(=C2C(=O)NC(=S)NC2=O)C=C(C(F)(F)F)N1C,.,.,.,.,.,.,/,/,/,/,/,/,/,
COc1ccc(CN(CCc2c[nH]c3ccccc23)Cc2ccc(OC)cc2)cc1,/,/,/,/,.,/,/,/,/,/,/,/,/,
Cc1ccc2c(c1)C1CN(C)CCC1N2C(=S)Nc1cccnc1 (configuration not stated),.,.,.,.,.,.,/,/,/,/,/,/,/,
C=CCc1ccc(OC)cc1,/,/,/,/,.,/,/,/,/,/,/,/,/,
Cc1ccc2c(c1)C1CN(C)CCC1N2C(=O)Nc1cccc(Cl)c1 (configuration not stated),.,7,.,.,.,.,.,.,.,.,/,/,/,
O=C(c1ccccc1F)c1cn(Cc2ccc(F)cc2)c2ccccc12,.,.,.,.,.,-8.7,/,/,/,/,50%,.,34%,
CCOP(=O)(C#CC(C)(C)C)C(C)(O)c1ccccc1 (configuration not stated),.,.,.,.,.,.,/,/,/,/,/,/,/,
CCCCn1c(=O)c(C(=O)NCc2ccccc2OC)c(O)c2ccccc21,/,7,.,.,.,.,56,.,76%,48%,/,/,/,
O=C(c1ccccc1F)c1cn(Cc2ccccc2)c2ccccc12,/,6,.,.,-9.4,-7.5,85,.,85%,130%,/,/,/,KCNK3 confirm=113;KCNK3 noninduced=0.16
Cc1cc(C)cc(N2C(=O)/C(=C\c3ccc(N4CCN(C)CC4)o3)C(=O)NC2=S)c1,.,10,.,.,.,-9.1,/,/,/,/,55%,34%,70%,
Oc1ccccc1-[n+]1c(-c2ccccc2)cc(-c2ccccc2)c(O)c1-c1ccccc1,/,.,.,.,.,-8.4,/,/,/,/,.,.,.,
O=C1C(=Cc2ccccc2)N2CCC1CC2,/,/,/,/,.,/,/,/,/,/,/,/,/,
Cc1ccc(CN2CCCC(C(=O)c3cccc(C(F)(F)F)c3)C2)o1 (configuration not stated),/,.,.,.,.,.,/,/,/,/,.,.,.,
SMILES,KCC2 mod,KCNQ1 inh,hERG rescue,KCNQ1 pot,KCNK3 block,KCNK9 block,KCNQ1 block val,CHO Tl flux,KCNQ2 inh,KCNQ1 KCNE1 spec,KCNK9 block conf,Kir21 sel,HEK293 Tl ctr,others
CSc1ccc(C(=O)C2CCCN(Cc3cnc(SC)nc3)C2)cc1 (configuration not stated),.,.,.,.,.,.,/,/,/,/,.,.,.,
O=C(c1cc(F)ccc1F)C1CCCN(Cc2cccc(Cl)c2)C1 (configuration not stated),.,.,.,.,.,.,/,/,/,/,.,.,.,
Oc1cc(Cl)ccc1Oc1ccc(Cl)cc1Cl,/,9,.,.,.,-7.3,52,.,.,86%,/,/,/,
Cc1sc2ncnc(N3CCC(C(=O)Nc4ccc(C#N)c(Cl)c4)CC3)c2c1C,/,7,.,.,-10,.,132,.,112%,156%,/,/,/,KCNQ1 ephys val=.;KCNK3 confirm=131;KCNK3 noninduced=0.15
Cc1ccc(CN2CCCN(Cc3ccc(C)cc3)S2(=O)=O)cc1,/,.,.,.,.,.,/,/,/,/,.,.,.,
CCC(=NCCOc1ccc(Cl)cc1)c1c(O)n(C)c(=O)n(C)c1=O,.,7,.,.,.,.,122,0.34,114%,144%,/,/,/,
COc1cccc(C(=O)C2CCCN(Cc3ccc4nsnc4c3)C2)c1 (configuration not stated),.,.,.,.,.,.,/,/,/,/,.,.,.,
Cn1cc(C(=O)NCc2ccccc2)c2ccccc21,.,.,.,.,.,.,/,/,/,/,/,/,/,
